By EC90 is commonly meant the point of the concentration-response curve where the effect stands at 90%. High values mean weaker potency, low ones greater potency. The term EC50 denotes the midpoint of the concentration-response curve.

Three molecules from ChEMBL document CHEMBL1156973, “(-)-Carbodine: enantiomeric synthesis and in vitro antiviral activity against various strains of influenza virus including H5N1 (avian influenza) and novel 2009 H1N1 (swine flu)” (Bioorg Med Chem Lett, 2010) can be followed below.

In data set [1] the test system is H5N1 subtype. In words: Antiviral activity against Influenza A virus Gull/PA/4175/83/H5N1 infected MDCK cells after 3 days by virus yield reduction assay. Format: functional, Influenza A virus (A/gull/Pennsylvania/4175/83(H5N1)). As to conditions: 72 h.
A short description of data set [2]: Selectivity ratio of IC50 for MDCK cells to EC50 for Influenza A virus Hong Kong/213/2003/H5N1 by neutral red dye uptake assay. Type of data set: ADME, cell-based. As to conditions: dog; for selectivity ratio: MDCK cells, read-out: Ratio IC50/EC50. In short, it runs like this: (§1)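 Neutral red uptake in MDCK cells: IC50 (50% inhibition of uninfected cells) divided by EC50 (50% inhibition of virus effect), both from replicate serial-dilution assays.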

Data set [3] in a line: Selectivity ratio of IC50 for MDCK cells to EC50 for Influenza A virus Wisconsin/67/2005/H3N2 by neutral red dye uptake assay. As to conditions: dog; for selectivity ratio: MDCK cells, read-out: Ratio IC50/EC50. Type of data set: ADME, cell-based. In short, it runs like this:
as §1

The nature of data set [4]: Antiviral activity against Influenza A virus Solomon Islands/03/2006/H1N1 infected MDCK cells assessed as inhibition of virus-induced cytopathic effect after 3 days. Format: functional, organism-based, Influenza A virus (A/Solomon Islands/3/2006(H1N1)). In short, it runs like this:
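Triplicate MDCK (ATCC CCL-34) wells got serial dilutions of compound. They were then inoculated with ≤300 CCID50, enough for ~100% CPE in control wells within 3 days, using the same inoculum for all replicates. CPE was scored visually. EC50 is the concentration reducing CPE by 50%, as the mean of triplicates.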
For orientation: Damage to the host cells serves as the signal in cytopathic effect assays.

Data set [5] has as its system Influenza B virus. In words: Antiviral activity against Influenza B virus Malaysia/2506/2004 infected MDCK cells after 42 to 46 hrs by neutral red dye uptake assay. As to conditions: Influenza B virus, B/Malaysia/2506/2004, MDCK. Type of data set: functional, organism-based, B/Malaysia/2506/2004. In short, it runs like this: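 Triplicate MDCK wells got serial compound dilutions, then ≤300 CCID50 of virus, with the same inoculum for all replicates. Antiviral effect was read by neutral red dye uptake. EC50 is the concentration giving 50% inhibition of the virus effect, as the mean of triplicates.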

Data set [6] deals with Influenza A virus. Nature of the data set: Antiviral activity against Influenza A virus Vietnam/1203/ 2004H/H5N1 infected MDCK cells assessed as inhibition of virus-induced cytopathic effect after 3 days. Format: functional, organism-based, A/Viet Nam/1203/2004(H5N1).
Data set [7] deals with H5N1 subtype. In words: Antiviral activity against Influenza A virus Hong Kong/213/2003/H5N1 infected MDCK cells assessed as inhibition of virus-induced cytopathic effect after 3 days. Format: functional, organism-based, Influenza A virus (A/Hong Kong/213/2003(H5N1)). As to conditions: 72 h.
Data set [8] can be described thus: Selectivity ratio of IC50 for MDCK cells to EC50 for Influenza A virus Solomon Islands/03/2006/H1N1 by neutral red dye uptake assay. As to conditions: dog; for selectivity ratio: MDCK cells, read-out: Ratio IC50/EC50. Type of data set: ADME, cell-based. In short, it runs like this: as §1
A short description of data set [9]: Selectivity ratio of IC50 for MDCK cells to EC50 for inhibition of virus-induced cytopathic effect of Influenza A virus Vietnam/1203/ 2004H/H5N1. Format: cell-based. As to conditions: dog, MDCK cells; read-out: Ratio IC50/EC50. In short, it runs like this:
(§2)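 IC50 (50% inhibition of uninfected MDCK cells) divided by EC50 (concentration reducing virus-induced CPE by 50%, scored visually), both from replicate serial-dilution assays.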

Data set [10] can be described thus: Selectivity ratio of IC50 for MDCK cells to EC50 for inhibition of virus-induced cytopathic effect of Influenza A virus California/07/2009 /H1N1. Type of data set: cell-based. As to conditions: dog, MDCK cells; read-out: Ratio IC50/EC50. In short, it runs like this: as §2
A short description of data set [11]: Selectivity ratio of IC50 for MDCK cells to EC50 for Influenza A virus California/07/2009 /H1N1 by neutral red dye uptake assay. Type of data set: ADME, cell-based. As to conditions: dog, MDCK cells; read-out: Ratio IC50/EC50. In short, it runs like this: as §1
For data set [12], the system named is Influenza A virus. Nature of the data set: Antiviral activity against Influenza A virus Vietnam/1203/ 2004H/H5N1 infected MDCK cells after 42 to 46 hrs by neutral red dye uptake assay. Type of data set: functional, organism-based, A/Viet Nam/1203/2004(H5N1). As to conditions: Influenza A virus, A/Viet Nam/1203/2004(H5N1), MDCK.
The test system of data set [13] is Influenza A virus. Nature of the data set: Antiviral activity against Influenza A virus California/07/2009 /H1N1 infected MDCK cells assessed as inhibition of virus-induced cytopathic effect after 3 days. Format: functional, organism-based, A/California/07/2009(H1N1). As to conditions: Influenza A virus, A/California/07/2009(H1N1), MDCK, 72 h.
Data set [14] in a line: Selectivity ratio of IC50 for MDCK cells to EC90 for Influenza A virus Duck/MN/1525/81/H5N1 by virus yield reduction assay. Format: ADME, cell-based. As to conditions: dog, MDCK cells. In short, it runs like this: (§3)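 IC50 (50% inhibition of uninfected MDCK cells) divided by EC90 (concentration reducing the infectious virus titer by 90% in the yield reduction assay).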

In data set [15] the test system is Influenza A virus. Nature of the data set: Antiviral activity against Influenza A virus California/07/2009 /H1N1 infected MDCK cells after 3 days by virus yield reduction assay. Type of data set: functional, A/California/07/2009(H1N1). As to conditions: Influenza A virus, A/California/07/2009(H1N1), MDCK, 72 h.
For data set [16], the system named is H5N1 subtype. Nature of the data set: Antiviral activity against Influenza A virus Hong Kong/213/2003/H5N1 infected MDCK cells after 42 to 46 hrs by neutral red dye uptake assay. Format: functional, organism-based, Influenza A virus (A/Hong Kong/213/2003(H5N1)).
For data set [17], the system named is Influenza A virus. Nature of the data set: Antiviral activity against Influenza A virus Wisconsin/67/2005/H3N2 infected MDCK cells after 3 days by virus yield reduction assay. Type of data set: functional, Influenza A virus (A/Wisconsin/67/2005(H3N2)). As to conditions: Influenza A virus, MDCK, 72 h. In short, it runs like this: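 Yield reduction assay: MDCK cells got serial compound dilutions and ≤300 CCID50 virus, in triplicate. Progeny virus was titrated. EC90 is the concentration reducing the infectious titer by 90%, as the mean of triplicates.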

The nature of data set [18]: Selectivity ratio of IC50 for MDCK cells to EC90 for Influenza A virus Gull/PA/4175/83/H5N1 by virus yield reduction assay. Type of data set: ADME, cell-based. As to conditions: dog. In short, it runs like this:
as §3

Where [19] appears, read: Influenza A virus, A/Viet Nam/1203/2004(H5N1), MDCK.

For `Nc1ccn([C@@H]2C[C@H](CO)[C@@H](O)[C@H]2O)c(=O)n1`, the concentration for an effect of 90% (EC90) was determined as 1.6 µM in data set [1], 3.8 µM in data set [15] and 2.5 µM in data set [17]. Moreover, the results for the “Ratio IC50/EC50” value in [2] (mdck), in [3] (mdck) and in data set [8] (mdck) were over 518, over 207 and over 690, respectively. Besides, the EC50 in [4] (mdck) was 0.7 µM; in data set [5] it was 0.8 µM; in data set [6] (setting [19]), 0.8 µM; in data set [7], 0.7 µM; in [12], 1.5 µM; in data set [13], 1.3 µM. In addition, the EC50 in data set [16] (mdck) was determined as 0.8 µM. Besides, the selectivity ratio in data set [9] was over 518; in data set [10] it was over 318; in data set [11], over 259; in data set [14], over 39; in data set [18], over 259.
As for `Nc1ccn([C@H]2C[C@@H](CO)[C@H](O)[C@@H]2O)c(=O)n1`, the EC90 in [1] is over 41 µM; in data set [15], over 414 µM; in data set [17] it was over 41 µM. Further, the selectivity ratio was under 10 in data set [2]; under 10 in [3]; under 10 in data set [8]; under 10 in data set [9]; 1 in [10]; 1 in [11]. The selectivity ratio was 1 in data set [14] and under 10 in data set [18]. The EC50 in data set [4] (Influenza A virus, MDCK, 72 h) is over 41 µM; in data set [5], over 41 µM; in data set [6] (setting [19]) it was over 41 µM; in [7] it was over 41 µM; in data set [12], over 41 µM; in data set [13] it was over 414 µM. This molecule also gave an EC50 in [16] (Influenza A virus, MDCK) of over 41 µM.
Take `NC(=O)c1ncn([C@@H]2O[C@H](CO)[C@@H](O)[C@H]2O)n1` [RIBAVIRIN]: the EC90 amounted to 20.3 µM in data set [1], 13 µM in [15] and 21.7 µM in data set [17]. The selectivity ratio in data set [2] was over 139; in [3] it was over 65; in data set [8] it was over 52; in [9], over 156; in [10], over 117; in [11], over 68. Further, the results for the selectivity ratio in data set [14] and in data set [18] were over 30 and over 65, respectively. The EC50 in data set [4] (Influenza A virus, MDCK, 72 h) was determined as 23.3 µM; in data set [5], 19.5 µM; in [6] (mdck), 8.4 µM; in [7] it was 4.3 µM; in [12], 13.9 µM; in data set [13] it was 11.2 µM. In [16] (Influenza A virus, MDCK), this molecule yielded an EC50 of 9.4 µM.
